ABCG2 block: blocks JC-1 efflux by human ABCG2 transporter; 190,000 tested, 0.1% active; inhibition, % at 6.6 µM; IgMXP3 cells, flow cytometry; Q9UNQ0;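 active = inhibition above 80%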;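 also: 0% = DMSO and 100% = nicardipine control wells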
Target sequence (Q9UNQ0 whole entry, looked up): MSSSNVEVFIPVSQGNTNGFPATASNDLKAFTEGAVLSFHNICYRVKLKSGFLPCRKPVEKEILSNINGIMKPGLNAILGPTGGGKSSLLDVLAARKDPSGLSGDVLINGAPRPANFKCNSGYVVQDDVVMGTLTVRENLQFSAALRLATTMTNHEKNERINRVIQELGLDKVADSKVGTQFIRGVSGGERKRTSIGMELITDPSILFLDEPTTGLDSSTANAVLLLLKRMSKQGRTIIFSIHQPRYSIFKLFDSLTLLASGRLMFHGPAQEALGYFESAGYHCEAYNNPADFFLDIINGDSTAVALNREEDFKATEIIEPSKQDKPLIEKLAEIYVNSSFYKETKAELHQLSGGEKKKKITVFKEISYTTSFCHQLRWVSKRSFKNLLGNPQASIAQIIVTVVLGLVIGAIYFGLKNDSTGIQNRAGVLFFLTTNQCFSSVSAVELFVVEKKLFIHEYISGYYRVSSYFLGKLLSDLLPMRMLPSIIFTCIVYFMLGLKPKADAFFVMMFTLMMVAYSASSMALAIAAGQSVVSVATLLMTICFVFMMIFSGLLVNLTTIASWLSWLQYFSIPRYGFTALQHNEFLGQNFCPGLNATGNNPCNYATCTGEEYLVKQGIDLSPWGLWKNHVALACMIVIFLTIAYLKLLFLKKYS
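Test system: ABCG2 IgMXP3 and barcoded ABCB1 CCRF-Adr cell mix; Schedule: cells with compound and JC-1, 10 min at 25 °C, rotating, no wash; Technique: flow cytometry of retained JC-1 fluorescence; Measure: % inhibition of efflux relative to nicardipine and DMSO; Controls: nicardipine high and DMSO low controls.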
ABCB1 block: inhibitors of human ABCB1 transporter, ABCG2 counter-screen; P08183; CCRF-Adr cells, JC-1 efflux, flow cytometry; inhibition, % at 6.6 µM; 190,000 tested, 0.067% active; AID 1326; in the data active = inhibition above about 40%;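 also: 0% = vehicle and 100% = reference inhibitor; higher value means more JC-1 retained so stronger ABCB1 efflux block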
WT yeast gro inh: growth inhibition of WT yeast, mitochondrial fusion screen; inhibition, % at 10 µM; 190,000 tested, 2.1% active; mitochondrial fusion phenotypic screen, WT strain; in the data active = inhibition above about 58%; tested in S. cerevisiae
Lmaj promast: inhibitors of Leishmania major promastigote growth; Leishmania major promastigotes, resazurin fluorescence viability; inhibition, % at 10 µM; 200,000 tested, 9% active; in the data active = inhibition above about 50%;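 also: promastigotes grown with compound for 44 hours at 28 °C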
RAM network inh: inhibitors of the yeast RAM network | S. cerevisiae dse1pr::URA3 reporter, 5-FOA growth OD615, 2 d; analog-sensitive cbk1-as2 kinase mutant strain | inhibition, % at 50 µM | 190,000 tested, 1.8% active;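 active = inhibition above a set limit, 3 SD over mean compound inhibition, cut at about 8.4% in these data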;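 also: 0% = DMSO-only wells with no growth and 100% = 10 µM 1-NA-PP1 full growth; inhibition rescues growth on 5-FOA so higher OD means more RAM inhibition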
* hit, by the source's call; . = not tested or not shown. Hits are enriched below; roughly 12% of the tested compounds scored in any of these assays.

SMILES	ABCG2 block	ABCB1 block	WT yeast gro inh	Lmaj promast	RAM network inh
COc1ccc(C(=O)Cc2nnc(C)s2)cc1	-21.7	-6.0	-1.8	3.3	-0.1
O=C(NC(=S)N(CCc1ccccc1)CCc1ccccc1)c1ccco1	5.3	0.4	62.2	94.7*	3.9
O=C(CC(SCCO)c1ccc2c(c1)OCO2)c1cccs1 (stereo not drawn)	1.2	0.2	7.6	72.9*	0.7
Cc1onc(-c2c(F)cccc2Cl)c1C(=O)N1CCc2ccccc21	-0.1	0.4	-7.3	8.1	0.4
CC(C)NCCCOc1ccc(C(C)(C)c2ccccc2)cc1	1.5	0.4	.	99.3*	0.5
COc1ccc(NC(=S)N/N=C/c2cccn2Cc2ccc(F)cc2)cc1	-2.5	-1.3	14.1	1.8	4.9
CC(C)CC1CC(C)(c2csc(NNC(=O)c3ccccc3)n2)OC1=O (stereo not drawn)	-5.2	-1.0	-0.2	2.9	4.2
Cc1cccnc1NC(=S)NCCc1ccccc1	3.2	0.1	60.9*	-4.7	-0.8
COc1ccc(S(=O)(=O)N2CCOCC2)cc1NC(=O)CN1CCC(Cc2ccccc2)CC1	27.2	6.4	42.4	99.1*	-0.4
O=[N+]([O-])c1ccccc1CNC1CCCc2ccccc21 (stereo not drawn)	16.2	0.1	4.0	3.6	-0.5
Clc1nssc1=Nc1ccc(Br)cc1	-10.4	-5.6	71.3*	-9.6	2.0
CCN(C(=O)c1cnc(N2CCN(c3ncccn3)CC2)c2ccccc12)c1cccc(Cl)c1	0.4	1.2	62.8*	-14.9	-0.3
CN(C)c1ccc(-c2nnn(CC(=O)NCc3ccc4c(c3)OCO4)n2)cc1	-1.9	-0.4	0.7	10.4	1.6
CCc1ccccc1NC(=S)N(Cc1cccs1)C1CCCC1	-0.4	-0.2	71.2*	17.4	2.7
COc1cc(OC)cc(-c2cc3nc(C)c(CCC(=O)NC(C)CCc4ccco4)c(C)n3n2)c1 (stereo not drawn)	13.5	1.0	25.4	100.2*	3.7
COc1ccc(C2CC(C)(c3ccc(OC)cc3OC)Nc3ccccc3N2)c(OC)c1 (stereo not drawn)	11.1	0.7	72.1*	62.4*	-1.5
CCN(CC)S(=O)(=O)c1cc(NC(=O)C(C)N(C)CC(=O)Nc2c(C)cccc2C)ccc1C (stereo not drawn)	7.1	0.6	-11.4	67.7*	2.2
CCCCCOc1ccc(CSC(=N)N)cc1[N+](=O)[O-]	8.5	1.7	77.0*	100.4*	2.1
CCOC(=O)c1c(NC(=O)C2=C(C)NC(=S)NC2c2ccc(CC)cc2)sc(C)c1C (stereo not drawn)	-2.0	1.3	1.2	85.3*	6.8
O=S(=O)(c1ccccc1)N1CCN(C2CCN(Cc3ccccc3)CC2)CC1	5.3	-1.4	8.2	96.0*	-0.3
Brc1ccccc1-n1nnc(-c2cccnc2)n1	0.3	-0.2	0.6	18.2	1.8
CC(Cl)C(=O)c1ccc2c(c1)CCN2C(=O)C1CC1 (stereo not drawn)	-3.5	-2.1	-9.4	95.6*	2.4
Cc1ccc(C(=O)NC(=S)Nc2nc(-c3cccc([N+](=O)[O-])c3)cs2)c(Cl)c1	5.0	-0.2	-3.5	23.2	1.4
FC(F)(F)c1cnc(N2CCC(=NOCc3ccc(Cl)cc3)CC2)c(Cl)c1	1.8	0.3	63.2*	-10.3	-0.3
Cn1cc(CNC(=O)c2cc(-c3ccccc3)nc3ccc(Br)cc23)cn1	-1.0	0.6	7.9	0.5	3.5
SMILES	ABCG2 block	ABCB1 block	WT yeast gro inh	Lmaj promast	RAM network inh
COc1ccc(N(CC(=O)NCCSCc2ccco2)S(=O)(=O)c2ccccc2)cc1	0.6	0.8	10.2	40.5	9.3*
Cc1ccc(NS(=O)(=O)c2cc(NC(=O)C(C)Oc3ccccc3)ccc2C)c(C)c1 (stereo not drawn)	-5.1	0.7	41.1	98.3*	3.6
CCn1ccc(-c2ccccc2)c(C#N)c1=O	-3.3	-0.2	0.5	-0.2	0.6
Cc1nc(Nc2ccc(Cl)c(Cl)c2)sc1C(=O)Nc1ccccc1	-5.8	-0.4	92.5	3.2	3.9
CCOC(=O)c1cc2occc2n1CC(=O)N1CCOCC1	0.2	0.1	-8.6	-5.6	1.2
Cc1cc(N2CCN(C)CC2)n2cc(-c3ccc(F)cc3)nc2n1	2.3	0.3	-15.7	-0.6	2.4
CNC(=S)N/N=C/c1cn(Cc2c(F)cccc2Cl)c2ccccc12	-1.8	-0.1	61.9*	27.9	3.8
Cc1nonc1CN(C)C(=O)CC1C(=O)NCCN1Cc1cccc(C(F)(F)F)c1 (stereo not drawn)	0.1	-0.1	1.7	-8.1	1.7
C=CCSc1nnc(C)c(/C=C/Nc2ccc(Cl)cc2)n1	4.8	-0.2	24.1	22.9	1.3
Cc1nnc(NCc2ccco2)c2ccccc12	11.9	0.7	-11.2	29.9	1.5
Cc1ccc(-c2cc(C(F)F)nc(NCc3cccs3)n2)cc1	9.7	2.6	-20.1	-6.5	2.0
Cc1cc(N2CCN(C)CC2)ccc1NC(=O)c1cccc(S(=O)(=O)N2CCc3ccccc3C2)c1	1.4	5.6	18.0	97.6*	3.5
O=C(Nc1ccc(CN2CCOCC2)cc1)c1ccc(-c2ccc(Br)cc2)o1	2.2	0.4	63.6	83.1*	-0.7
CCN1CCN(c2ccc(NC(=O)c3cccnc3)cc2Cl)CC1	5.1	0.9	-12.8	2.7	0.5
N/C(=N\N=C\c1cccs1)SC1CC(=O)N(c2ccc(Br)cc2)C1=O (stereo not drawn)	0.0	-0.8	3.5	100.0*	3.0
CCN1/C(=C2\OC(=S)N(C)C2=O)Sc2ccccc21	45.9	0.1	1.2	-3.3	1.7
CC1N(C)c2cc(NC(=O)c3cccs3)c(P(=O)(Nc3ccc([N+](=O)[O-])cc3)N3CCOCC3)cc2C1(C)C (stereo not drawn)	2.8	3.5	4.1	59.0*	3.9
CC(=O)Nc1nc(COc2ccccc2)cs1	2.1	0.4	18.2	-6.2	2.1
Cc1ccc(-c2cc(C(=O)N/N=C/C(Br)=C/c3ccccc3)n[nH]2)o1	-1.3	-0.8	60.7*	33.6	-0.8
CCN(CC)c1nc2ccccc2nc1C(C#N)C(=O)NCCCOC (stereo not drawn)	7.7	1.8	-11.2	15.8	1.2
Cc1ccc(S(=O)(=O)c2c(C)cc(C)nc2Oc2cccc(C)c2C)cc1	9.9	2.6	66.3*	0.3	3.5
COc1ccc(C(=O)N2CCN(C(C)=O)CC2)cc1S(=O)(=O)N1CCOCC1	0.8	-0.2	-2.7	17.6	0.0
O=C(C1=C[C@H](c2ccc(C(F)(F)F)cc2)C[C@H](OCCCCO)O1)N1CCN(Cc2ccc3c(c2)OCO3)CC1	6.2	2.3	38.4	94.5*	0.6
Cc1ccc2c(c1)C(=O)c1ccccc1CS2=O (stereo not drawn)	2.3	1.7	-21.6	-6.1	1.9
Cc1ccc(C(=O)C(C)Oc2cccc(NC(=O)c3ccco3)c2)cc1 (stereo not drawn)	6.2	0.9	-12.4	97.1*	2.9
